From ChEMBL document CHEMBL1155155, “Single-dose pharmacokinetics of intravenous itraconazole and hydroxypropyl-beta-cyclodextrin in infants, children, and adolescents” (Antimicrob Agents Chemother, 2007)

What was measured:
Homo sapiens [1] = assay: Cmax in human at risk for fungal infection assessed as hydroxyitraconazole level at 2.5 mg/kg, iv in 0.1 g/kg hydroxypropyl-beta-cyclodextrin administered as single dose; format: ADME, organism-based; design: dose 2.5 mg/kg, route intravenous; conditions: in vivo
Outline: (§1)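 Single constant-rate IV infusion over 1 h. Heparinised venous plasma was drawn predose and at 1–120 h (>2 yr) or 1–96 h (<2 yr, randomised to the itraconazole/metabolite arm), then stored at –20°C. Analysis used borate-buffered liquid-liquid extraction with internal standard, C18 HPLC and UV detection at 263 nm, linear 5–5,000 ng/ml. Individual Cmax was read by visual inspection, noncompartmental.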

[2] = Clearance in children of >6-12 yrs age at risk for fungal infection at 2.5 mg/kg, iv in 0.1 g/kg hydroxypropyl-beta-cyclodextrin administered as single dose; format: ADME, organism-based; design: dose 2.5 mg/kg, route intravenous; conditions: human, in vivo
Outline: (§2)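 Single 1-h IV infusion. Plasma sampled from the contralateral limb predose and at 1–120 h (>2 y) or 1–96 h (<2 y). Itraconazole was extracted with internal standard and quantified by C18 HPLC with UV 263 nm detection, linear range 2–2,000 ng/ml. Noncompartmental analysis: Cmax by inspection, AUC0-24 by trapezoidal rule, AUC extrapolated via λz, CL and Vz from AUC0-∞.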

Homo sapiens [3] = assay: AUC (0 to 24 hrs) in infants of 0.6-2 yrs age at risk for fungal infection assessed as hydroxyitraconazole level at 2.5 mg/kg, iv in 0.1 g/kg hydroxypropyl-beta-cyclodextrin administered as single dose; format: ADME, organism-based, Plasma; design: time < 24 hr, dose 2.5 mg/kg, route intravenous; conditions: in vivo
Outline: (§3)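 Single 1-h constant-rate IV infusion. Venous plasma sampled predose and to 120 h (>2 y) or 96 h (<2 y), then stored at –20°C. Hydroxyitraconazole was measured by borate/isoamylalcohol-heptane extraction, HCl back-extraction, C18 HPLC and UV 263 nm, with a linear range of 5–5,000 ng/ml. Noncompartmental analysis: Cmax and tmax by inspection, AUC0-24 by trapezoidal rule.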

Homo sapiens [4] = assay: Cmax in adolescents of >12-16 yrs age at risk for fungal infection assessed as hydroxyitraconazole level at 2.5 mg/kg, iv in 0.1 g/kg hydroxypropyl-beta-cyclodextrin administered as single dose; format: ADME, organism-based; design: dose 2.5 mg/kg, route intravenous; conditions: in vivo; outline: as §3
Homo sapiens [5] = assay: Half life in children of >2-6 yrs age at risk for fungal infection assessed as hydroxyitraconazole level at 2.5 mg/kg, iv in 0.1 g/kg hydroxypropyl-beta-cyclodextrin administered as single dose; format: ADME, organism-based; design: dose 2.5 mg/kg, route intravenous; conditions: in vivo; outline: as §3
Homo sapiens [6] = assay: AUC (0 to 24 hrs) in adolescents of >12-16 yrs age at risk for fungal infection assessed as hydroxyitraconazole level at 2.5 mg/kg, iv in 0.1 g/kg hydroxypropyl-beta-cyclodextrin administered as single dose; format: ADME, organism-based, Plasma; design: time < 24 hr, dose 2.5 mg/kg, route intravenous; conditions: in vivo; outline: as §3
[7] = Half life in infants of 0.6-2 yrs age at risk for fungal infection at 2.5 mg/kg, iv in 0.1 g/kg hydroxypropyl-beta-cyclodextrin administered as single dose; format: ADME, organism-based; design: dose 2.5 mg/kg, route intravenous; conditions: human, in vivo; outline: as §2
[8] = AUC (0 to 24 hrs) in infants of 0.6-2 yrs age at risk for fungal infection at 2.5 mg/kg, iv in 0.1 g/kg hydroxypropyl-beta-cyclodextrin administered as single dose; format: ADME, organism-based; design: time < 24 hr, dose 2.5 mg/kg, route intravenous; conditions: human, plasma; outline: as §2
Homo sapiens [9] = assay: Cmax in children of >2-6 yrs age at risk for fungal infection assessed as hydroxyitraconazole level at 2.5 mg/kg, iv in 0.1 g/kg hydroxypropyl-beta-cyclodextrin administered as single dose; format: ADME, organism-based; design: dose 2.5 mg/kg, route intravenous; conditions: in vivo; outline: as §1
[10] = Apparent volume of distribution in adolescents of >12-16 yrs age at risk for fungal infection at 2.5 mg/kg, iv in 0.1 g/kg hydroxypropyl-beta-cyclodextrin administered as single dose; format: ADME, organism-based; design: dose 2.5 mg/kg, route intravenous; conditions: human, in vivo; outline: as §2
[11] = Clearance in infants of 0.6-2 yrs age at risk for fungal infection at 2.5 mg/kg, iv in 0.1 g/kg hydroxypropyl-beta-cyclodextrin administered as single dose; format: ADME, organism-based; design: dose 2.5 mg/kg, route intravenous; conditions: human, in vivo; outline: as §2
Homo sapiens [12] = assay: AUC (0 to 24 hrs) in human at risk for fungal infection assessed as hydroxyitraconazole level at 2.5 mg/kg, iv in 0.1 g/kg hydroxypropyl-beta-cyclodextrin administered as single dose; format: ADME, organism-based, Plasma; design: time < 24 hr, dose 2.5 mg/kg, route intravenous; conditions: in vivo; outline: as §3
[13] = Cmax in human at risk for fungal infection at 2.5 mg/kg, iv in 0.1 g/kg hydroxypropyl-beta-cyclodextrin administered as single dose; format: ADME, organism-based; design: dose 2.5 mg/kg, route intravenous; conditions: in vivo; outline: as §2
Homo sapiens [14] = assay: Tmax in adolescents of >12-16 yrs age at risk for fungal infection assessed as hydroxyitraconazole level at 2.5 mg/kg, iv in 0.1 g/kg hydroxypropyl-beta-cyclodextrin administered as single dose; format: ADME, organism-based; design: dose 2.5 mg/kg, route intravenous; conditions: in vivo; outline: as §3
Homo sapiens [15] = assay: Tmax in children of >2-6 yrs age at risk for fungal infection assessed as hydroxyitraconazole level at 2.5 mg/kg, iv in 0.1 g/kg hydroxypropyl-beta-cyclodextrin administered as single dose; format: ADME, organism-based; design: dose 2.5 mg/kg, route intravenous; conditions: in vivo; outline: as §3
[16] = AUC (0 to 24 hrs) in adolescents of >12-16 yrs age at risk for fungal infection at 2.5 mg/kg, iv in 0.1 g/kg hydroxypropyl-beta-cyclodextrin administered as single dose; format: ADME, organism-based; design: time < 24 hr, dose 2.5 mg/kg, route intravenous; conditions: human, plasma; outline: as §2
[17] = Clearance in human at risk for fungal infection at 2.5 mg/kg, iv in 0.1 g/kg hydroxypropyl-beta-cyclodextrin administered as single dose; format: ADME, organism-based; design: dose 2.5 mg/kg, route intravenous; conditions: in vivo; outline: as §2
Homo sapiens [18] = assay: Half life in adolescents of >12-16 yrs age at risk for fungal infection assessed as hydroxyitraconazole level at 2.5 mg/kg, iv in 0.1 g/kg hydroxypropyl-beta-cyclodextrin administered as single dose; format: ADME, organism-based; design: dose 2.5 mg/kg, route intravenous; conditions: in vivo; outline: as §3
Homo sapiens [19] = assay: Tmax in infants of 0.6-2 yrs age at risk for fungal infection assessed as hydroxyitraconazole level at 2.5 mg/kg, iv in 0.1 g/kg hydroxypropyl-beta-cyclodextrin administered as single dose; format: ADME, organism-based; design: dose 2.5 mg/kg, route intravenous; conditions: in vivo; outline: as §3
[20] = Half life in adolescents of >12-16 yrs age at risk for fungal infection at 2.5 mg/kg, iv in 0.1 g/kg hydroxypropyl-beta-cyclodextrin administered as single dose; format: ADME, organism-based; design: dose 2.5 mg/kg, route intravenous; conditions: human, in vivo; outline: as §2
Homo sapiens [21] = assay: Toxicity in human at risk for fungal infection assessed as occurrence of adverse events at 2.5 mg/kg, iv in 0.1 g/kg hydroxypropyl-beta-cyclodextrin administered as single dose; format: organism-based; design: dose 2.5 mg/kg, route intravenous; conditions: in vivo
Outline: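 Safety was assessed by medical history, physical examination, complete blood count, serum chemistry, liver function tests and urinalysis. These were done before the single 1-h IV infusion and again at study completion. Subjects stayed at the study facility through 24 h postdose.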

[22] = Apparent volume of distribution in children of >6-12 yrs age at risk for fungal infection at 2.5 mg/kg, iv in 0.1 g/kg hydroxypropyl-beta-cyclodextrin administered as single dose; format: ADME, organism-based; design: dose 2.5 mg/kg, route intravenous; conditions: human, in vivo; outline: as §2
[23] = AUC (0 to 24 hrs) in human at risk for fungal infection at 2.5 mg/kg, iv in 0.1 g/kg hydroxypropyl-beta-cyclodextrin administered as single dose; format: ADME, organism-based; design: time < 24 hr, dose 2.5 mg/kg, route intravenous; conditions: plasma; outline: as §2

## CCC(C)n1ncn(-c2ccc(N3CCN(c4ccc(OCC5COC(Cn6cncn6)(c6ccc(Cl)cc6Cl)O5)cc4)CC3)cc2)c1=O (stereo not drawn) [ITRACONAZOLE]
Homo sapiens [1]
  Cmax: 293 ng/mL
[2]
  clearance: 10.3 mL/min/kg
Homo sapiens [3]
  AUC: 4155 ng·h/mL
Homo sapiens [4]
  Cmax: 321 ng/mL
Homo sapiens [5]
  t1/2: 12.7 h
Homo sapiens [6]
  AUC: 3133 ng·h/mL
[7]
  half-life: 13.3 h
[8]
  AUC(0-t) at 24 h: 2120 ng·h/mL
Homo sapiens [9]
  Cmax: 299 ng/mL
[10]
  Vd: 28.5 L/kg
[11]
  clearance: 19.1 mL/min/kg
Homo sapiens [12]
  AUC: 3811 ng·h/mL
[13]
  Cmax: 1020 ng/mL
Homo sapiens [14]
  Tmax: 1.2 h
Homo sapiens [15]
  Tmax: 2.9 h
[16]
  AUC(0-t) at 24 h: 2670 ng·h/mL
[17]
  clearance: 11.7 mL/min/kg
Homo sapiens [18]
  t1/2: 12.3 h
Homo sapiens [19]
  Tmax: 4 h
[20]
  half-life: 29 h
Homo sapiens [21]
  Activity: Toxic
[22]
  Vd: 13.9 L/kg
[23]
  AUC(0-t) at 24 h: 4920 ng·h/mL
